Laboratory results: ChEMBL document CHEMBL1255228 (J Med Chem, 2010)

Experiments:
Cannabinoid receptor 2 [1] = target: Cannabinoid receptor 2 (Mus musculus, UniProt P47936); test: Displacement of [3H]CP55940 from mouse spleen CB2 receptor; assay type: tissue-based
Cannabinoid receptor 1 = Cannabinoid receptor 1 (Rattus norvegicus, UniProt P20272); test: Displacement of [3H]CP55940 from rat brain CB1 receptor
Cannabinoid receptor 2 [2] = target: Cannabinoid receptor 2 (Homo sapiens, UniProt P34972); test: Displacement of [3H]CP55940 from human CB2 receptor expressed in HEK293 cells; assay type: cell-based
Rattus norvegicus [3] = species on record: Rattus norvegicus; test: Antinociceptive activity in Sprague-Dawley rat assessed as reduction in heat-induced tail flick latency; assay type: functional; design: scale not given: the % may be the effect or the level left
In short: (§1)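 Female Sprague-Dawley rats (200–350 g, n=5-6/group), tested repeatedly with ≥3 days between sessions. Drug given s.c. (1.0 ml/kg) in 20% ethanol/20% alkamuls/60% saline diluted with saline; morphine in saline. Lamp set for 2–3 sec baseline, 6.0 sec cut-off; two baselines at 10 min intervals; latency read at 30, 60, 120, 180, 360 min. Expressed as %MPE.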

Rattus norvegicus [4] = test: Antinociceptive activity in Sprague-Dawley rat assessed as reduction in heat-induced tail flick latency at 0.1 mg/kg, sc after 120 mins; assay type: functional; design: scale not given: the % may be the effect or the level left; conditions: route subcutaneous; in short: as §1
Rattus norvegicus [5] = test: Antinociceptive activity in sc dosed Sprague-Dawley rat assessed as thermal-stimulus induced tail flick latency after 120 mins; assay type: functional; conditions: 2 h; in short: as §1

Cannabinoid receptor 2 (Mus musculus, UniProt P47936), sequence (P47936 whole entry): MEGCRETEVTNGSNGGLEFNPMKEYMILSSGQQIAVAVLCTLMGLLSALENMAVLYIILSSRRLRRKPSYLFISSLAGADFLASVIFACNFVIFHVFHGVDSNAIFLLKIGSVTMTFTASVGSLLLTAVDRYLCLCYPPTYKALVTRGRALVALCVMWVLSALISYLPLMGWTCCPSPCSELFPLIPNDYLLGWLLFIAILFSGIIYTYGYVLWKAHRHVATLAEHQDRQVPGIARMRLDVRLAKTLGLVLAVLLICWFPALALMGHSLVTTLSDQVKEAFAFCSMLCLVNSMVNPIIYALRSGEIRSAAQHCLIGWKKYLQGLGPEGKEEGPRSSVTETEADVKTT
Cannabinoid receptor 1, sequence (P20272 whole entry): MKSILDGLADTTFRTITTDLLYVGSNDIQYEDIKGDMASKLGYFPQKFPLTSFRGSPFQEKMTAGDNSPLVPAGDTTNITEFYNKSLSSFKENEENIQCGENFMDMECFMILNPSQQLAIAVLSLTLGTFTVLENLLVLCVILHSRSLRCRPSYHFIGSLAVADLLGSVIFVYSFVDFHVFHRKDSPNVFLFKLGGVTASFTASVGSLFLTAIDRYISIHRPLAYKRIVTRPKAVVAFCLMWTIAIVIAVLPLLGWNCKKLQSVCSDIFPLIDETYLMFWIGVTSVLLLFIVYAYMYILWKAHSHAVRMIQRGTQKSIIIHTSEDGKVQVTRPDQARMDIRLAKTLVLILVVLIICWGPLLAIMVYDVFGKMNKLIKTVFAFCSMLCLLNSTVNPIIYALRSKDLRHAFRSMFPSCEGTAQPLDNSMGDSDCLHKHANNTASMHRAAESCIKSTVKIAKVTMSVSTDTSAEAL
Cannabinoid receptor 2 (Homo sapiens, UniProt P34972), sequence (P34972 whole entry): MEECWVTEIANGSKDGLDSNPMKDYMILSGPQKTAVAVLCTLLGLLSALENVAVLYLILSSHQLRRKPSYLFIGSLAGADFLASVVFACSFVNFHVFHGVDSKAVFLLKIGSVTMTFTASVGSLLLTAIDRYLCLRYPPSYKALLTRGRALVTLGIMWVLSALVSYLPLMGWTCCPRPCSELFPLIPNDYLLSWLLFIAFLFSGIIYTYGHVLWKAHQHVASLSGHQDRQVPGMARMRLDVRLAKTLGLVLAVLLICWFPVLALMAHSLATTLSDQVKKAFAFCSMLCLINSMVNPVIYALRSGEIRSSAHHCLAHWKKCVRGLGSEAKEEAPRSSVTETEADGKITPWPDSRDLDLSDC

Work on `CCCCCc1cc(O)c2c(c1)OC(C)(C)[C@@H]1CCC(=O)C[C@@H]21` yielded a Ki (Cannabinoid receptor 2 [1]) of 265 nM and a Ki (Cannabinoid receptor 1) of 333 nM.

`CC1(C)Oc2cc(C3(CCCCCBr)CCC3)cc(O)c2[C@@H]2CC(=O)CC[C@H]21` gave a Ki (Cannabinoid receptor 2 [1]) of 7.56 nM, a Ki (Cannabinoid receptor 2 [2]) of 5.88 nM and a Ki (Cannabinoid receptor 1) of 2.33 nM.

Compound `CCCC/C=C\C1(c2cc(O)c3c(c2)OC(C)(C)[C@@H]2CCC(=O)C[C@@H]32)CCCC1` has a Ki (Cannabinoid receptor 2 [1]) of 5.25 nM, a Ki (Cannabinoid receptor 2 [2]) of 7.02 nM and a Ki (Cannabinoid receptor 1) of 1.23 nM.

In the case of `CC1(C)Oc2cc(C3(CCCCCBr)CCC3)cc(O)c2[C@@H]2C[C@H](O)CC[C@H]21`, the Ki (Cannabinoid receptor 1) is reported as 1.37 nM.

`CC1(C)Oc2cc(C3(CCCCCBr)CCCC3)cc(O)c2[C@@H]2CC(=O)CC[C@H]21` was tested, and the Ki (Cannabinoid receptor 2 [1]) was 2.59 nM, the Ki (Cannabinoid receptor 2 [2]) was 1.32 nM and the Ki (Cannabinoid receptor 1) was 1.03 nM.

`Cc1c(C(=O)NN2CCCCC2)nn(-c2ccc(Cl)cc2Cl)c1-c1ccc(Cl)cc1` [RIMONABANT] gave an Activity (Rattus norvegicus [3]) of 48% and an Activity (Rattus norvegicus [4]) of 85.4%.

With `CCCCCCC1(c2cc(O)c3c(c2)OC(C)(C)[C@@H]2CCC(=O)C[C@@H]32)SCCS1` the Ki (Cannabinoid receptor 2 [1]) was 42.3 nM, the Ki (Cannabinoid receptor 2 [2]) was 32.6 nM and the Ki (Cannabinoid receptor 1) was 6.57 nM.

Compound `CC1(C)Oc2cc(C3(CCCCCBr)CCC3)cc(O)c2[C@@H]2C[C@@H](O)CC[C@H]21` has a Ki (Cannabinoid receptor 1) of 1.5 nM.

For `CCCCCCC1(c2cc(O)c3c(c2)OC(C)(C)[C@@H]2CCC(=O)C[C@@H]32)CCC1`, the Ki (Cannabinoid receptor 2 [1]) was 13.7 nM, the Ki (Cannabinoid receptor 2 [2]) was 11.9 nM and the Ki (Cannabinoid receptor 1) was 0.84 nM.

`CCCC/C=C\C1(c2cc(O)c3c(c2)OC(C)(C)[C@@H]2CCC(=O)C[C@@H]32)CCC1` showed a Ki (Cannabinoid receptor 2 [1]) of 12 nM, a Ki (Cannabinoid receptor 2 [2]) of 15.1 nM and a Ki (Cannabinoid receptor 1) of 1.13 nM.

In the case of `CC1(C)Oc2cc(C3(CCCCCCBr)CCCC3)cc(O)c2[C@@H]2CC(=O)CC[C@H]21`, the Ki (Cannabinoid receptor 2 [1]) is reported as 1.6 nM, the Ki (Cannabinoid receptor 2 [2]) is reported as 3.02 nM and the Ki (Cannabinoid receptor 1) is reported as 4.96 nM.

Compound `CC1(C)Oc2cc(C3(CCCCC#N)CCCC3)cc(O)c2[C@@H]2CC(=O)CC[C@H]21` has a Ki (Cannabinoid receptor 2 [1]) of 2.78 nM and a Ki (Cannabinoid receptor 1) of 3.14 nM.

For `CC1(C)Oc2cc(C3(CCCCBr)CCCC3)cc(O)c2[C@@H]2CC(=O)CC[C@H]21`, the Ki (Cannabinoid receptor 2 [1]) was 13.9 nM and the Ki (Cannabinoid receptor 1) was 13.1 nM.

With `CCCCCCC1(c2cc(O)c3c(c2)OC(C)(C)[C@@H]2CCC(=O)C[C@@H]32)CCCC1` the Ki (Cannabinoid receptor 2 [1]) was 0.97 nM, the Ki (Cannabinoid receptor 2 [2]) was 3.34 nM and the Ki (Cannabinoid receptor 1) was 1.76 nM.

`CCCCCCC1(c2cc(O)c3c(c2)OC(C)(C)[C@@H]2CC[C@@H](O)C[C@@H]32)CCC1` showed a Ki (Cannabinoid receptor 2 [1]) of 4.21 nM, an ED50 (Rattus norvegicus [5]) of 0.026 mg/kg and a Ki (Cannabinoid receptor 2 [2]) of 5.13 nM. It also gave a Ki (Cannabinoid receptor 1) of 0.16 nM.

`CCCCCCC(C)(C)c1cc(O)c2c(c1)OC(C)(C)[C@@H]1CCC(=O)C[C@@H]21` [NABILONE] showed a Ki (Cannabinoid receptor 2 [1]) of 1.8 nM and a Ki (Cannabinoid receptor 1) of 2.2 nM.
